ChEMBL document CHEMBL1944543, “A facile 'click' approach to novel 15β-triazolyl-5α-androstane derivatives, and an evaluation of their antiproliferative activities in vitro” (Bioorg Med Chem, 2012)
Active and inactive are the calls of the source. The calls are words filed in the database; no cut-off is given here.

Legend:
HeLa [1] = assay: Antiproliferative activity against human HeLa cells after 72 hrs by MTT assay; type: functional, cell-based
Procedure, shortened: (§1)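 HeLa, MCF-7 and A431 cells were kept in minimal essential medium with 10% fetal bovine serum, 1% non-essential amino acids and antibiotic-antimycotic, at 37 °C in humidified 5% CO₂. Cells were seeded at 5000 cells/well, left overnight, then given compound-containing medium. Read-out was MTT colorimetric, with cisplatin as positive control. IC₅₀ came from fitted sigmoidal dose–response curves.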

MCF7 = assay: Antiproliferative activity against human MCF7 cells after 72 hrs by MTT assay; type: functional, cell-based; conditions: MCF7, 72 h; procedure, shortened: as §1
A-431 = assay: Antiproliferative activity against human A431 cells after 72 hrs by MTT assay; type: functional, cell-based; conditions: A-431, 72 h; procedure, shortened: as §1
HeLa [2] = assay: Cell cycle arrest in human HeLa cells assessed as accumulation at S phase at 3 to 10 uM after 24 hrs by flow cytometry analysis; type: functional, cell-based
Procedure, shortened: (§2)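 HeLa cells were treated at […] for 24 or 48 h. Then 200,000 cells per condition were trypsinized, PBS-washed, fixed in cold 70% ethanol for 30 min on ice, washed twice and PI-stained for DNA. 20,000 events were recorded and subG1, G1, S and G2/M percentages computed, with subG1 taken as apoptotic. Values are means of three determinations, tested against control.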

HeLa [3] = assay: Cell cycle arrest in human HeLa cells assessed as accumulation at Sub-G1 phase at 3 to 10 uM after 24 hrs by flow cytometry analysis; type: functional, cell-based; procedure, shortened: as §2
HeLa [4] = assay: Cell cycle arrest in human HeLa cells at 3 to 10 uM after 48 hrs by flow cytometry analysis; type: functional, cell-based; procedure, shortened: as §2
HeLa [5] = assay: Induction of apoptosis in human HeLa cells assessed as nuclear condensation after 24 hrs by Hoechst 33258 staining based fluorescence microscopy; type: functional, cell-based
Procedure, shortened: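 Near-confluent HeLa cells were seeded at 5000 cells/well and exposed for 24 h to vehicle or compound at […]. Hoechst 33258 and PI were added at final 5 and 2 µg/mL, then incubated 1 h at 37 °C.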

HeLa [6] = assay: Cellular uptake in human HeLa cells after 24 hrs by fluorescence microscopy; type: ADME, cell-based
HeLa [7] = assay: Cell cycle arrest in human HeLa cells assessed as accumulation at G2/M phase at 3 to 10 uM after 24 hrs by flow cytometry; type: functional, cell-based; procedure, shortened: as §2
HeLa [8] = assay: Cell cycle arrest in human HeLa cells assessed as accumulation at G2/M phase after 24 hrs by flow cytometry; type: functional, cell-based; procedure, shortened: as §2

`CCCc1ccc(-c2cn([C@@H]3C[C@H](O)[C@@]4(C)CC[C@H]5[C@@H](CC[C@H]6C[C@@H](OC(C)=O)CC[C@@]65C)[C@H]34)nn2)cc1` showed an IC50 (HeLa [1]) of 6.52 µM, an IC50 (MCF7) greater than 30 µM and an IC50 (A-431) greater than 30 µM. For the same compound, the Activity (HeLa [2]) was “Active”, the Activity (HeLa [3]) was “Active” and the Activity (HeLa [4]) was “Active”. For the same compound, the Activity (HeLa [5]) was “Dose-dependent effect”, the Drug uptake (HeLa [6]) was “Dose-dependent effect” and the Activity (HeLa [7]) was “inactive”.
With `CC(=O)O[C@H]1CC[C@@]2(C)[C@@H](CC[C@H]3[C@@H]4[C@H](n5cc(-c6ccc(C)cc6)nn5)C[C@H](O)[C@@]4(C)CC[C@@H]32)C1` the IC50 (HeLa [1]) was 9.4 µM, the IC50 (MCF7) was 10.3 µM and the IC50 (A-431) was 22.4 µM. The Activity (HeLa [8]) was “Dose-dependent effect”, the Activity (HeLa [3]) was “Active” and the Activity (HeLa [4]) was “Active”. The Activity (HeLa [5]) was “Dose-dependent effect” and the Drug uptake (HeLa [6]) was “Dose-dependent effect”.
`CC(=O)O[C@H]1CC[C@@]2(C)[C@@H](CC[C@H]3[C@@H]4[C@H](n5cc(-c6ccc(F)cc6)nn5)CC(=O)[C@@]4(C)CC[C@@H]32)C1` showed an IC50 (HeLa [1]) of 11 µM, an IC50 (MCF7) of 3.39 µM and an IC50 (A-431) of 16 µM.
In the case of `COc1ccc2c(c1)CC[C@H]1[C@@H]3[C@H](n4cc(-c5ccccc5)nn4)C[C@H](O)[C@@]3(C)CC[C@H]21`, the IC50 (HeLa [1]) is reported as greater than 30 µM, the IC50 (MCF7) is reported as greater than 30 µM and the IC50 (A-431) is reported as 1.7 µM.
`CC(=O)O[C@H]1CC[C@@]2(C)[C@@H](CC[C@H]3[C@@H]4[C@H](n5cc(-c6ccc(F)cc6)nn5)C[C@H](O)[C@@]4(C)CC[C@@H]32)C1` was tested, and the IC50 (HeLa [1]) was greater than 30 µM, the IC50 (MCF7) was greater than 30 µM and the IC50 (A-431) was greater than 30 µM.
In the case of `COc1ccc2c(c1)CC[C@H]1[C@@H]3[C@H](n4cc(-c5ccccc5)nn4)CC(=O)[C@@]3(C)CC[C@H]21`, the IC50 (HeLa [1]) is reported as 14.9 µM, the IC50 (MCF7) is reported as 11.3 µM and the IC50 (A-431) is reported as 4.77 µM.
For `CC(=O)O[C@H]1CC[C@@]2(C)[C@@H](CC[C@H]3[C@@H]4[C@H](n5cc(-c6ccccc6)nn5)C[C@H](O)[C@@]4(C)CC[C@@H]32)C1`, the IC50 (HeLa [1]) was 7.7 µM, the IC50 (MCF7) was 19.2 µM and the IC50 (A-431) was 20.7 µM. For the same compound, the Activity (HeLa [8]) was “Dose-dependent effect”, the Activity (HeLa [3]) was “Active” and the Activity (HeLa [4]) was “Active”. For the same compound, the Activity (HeLa [5]) was “Dose-dependent effect” and the Drug uptake (HeLa [6]) was “Dose-dependent effect”.
For `CC(=O)O[C@H]1CC[C@@]2(C)[C@@H](CC[C@H]3[C@@H]4[C@H](n5cc(-c6ccc(C)cc6)nn5)CC(=O)[C@@]4(C)CC[C@@H]32)C1`, the IC50 (HeLa [1]) was 10.3 µM, the IC50 (MCF7) was 2.68 µM and the IC50 (A-431) was 10.7 µM. For the same compound, the Activity (HeLa [8]) was “Dose-dependent effect”, the Activity (HeLa [5]) was “Dose-dependent effect” and the Drug uptake (HeLa [6]) was “Dose-dependent effect”.
`CCCc1ccc(-c2cn([C@@H]3CC(=O)[C@@]4(C)CC[C@H]5[C@@H](CC[C@H]6C[C@@H](OC(C)=O)CC[C@@]65C)[C@H]34)nn2)cc1` gave an IC50 (HeLa [1]) of 15 µM, an IC50 (MCF7) of 8.4 µM and an IC50 (A-431) greater than 30 µM.
Work on `CC(=O)O[C@H]1CC[C@@]2(C)[C@@H](CC[C@H]3[C@@H]4[C@H](n5cc(-c6ccccc6)nn5)CC(=O)[C@@]4(C)CC[C@@H]32)C1` yielded an IC50 (HeLa [1]) of 9.16 µM, an IC50 (MCF7) of 1.69 µM and an IC50 (A-431) of 9.69 µM. For the same compound, the Activity (HeLa [8]) was “Dose-dependent effect”, the Activity (HeLa [3]) was “Active” and the Activity (HeLa [4]) was “Active”. For the same compound, the Activity (HeLa [5]) was “Dose-dependent effect” and the Drug uptake (HeLa [6]) was “Dose-dependent effect”.
